Compound activity: PubChem BioAssay, NMMLSC
MEKK3 PB1 HTS: MEKK3-MEK5 PB1 interaction, increase or decrease; binding response (% of control), % at 10 µM; hit rate 1.4% among 290,000; bead-based flow cytometry, Alexa488-MEK5 binding to MEKK3; actives lie on both sides; 0 = blocked by unlabeled MEK5, 100 = vehicle;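 active means binding response more than 3 SD above or below the average of its plate-row segment, actives on both sides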;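 further: Alexa488 bead fluorescence after subtracting the streptavidin-only scavenger bead signal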
Target sequence (Q99759 whole entry, looked up): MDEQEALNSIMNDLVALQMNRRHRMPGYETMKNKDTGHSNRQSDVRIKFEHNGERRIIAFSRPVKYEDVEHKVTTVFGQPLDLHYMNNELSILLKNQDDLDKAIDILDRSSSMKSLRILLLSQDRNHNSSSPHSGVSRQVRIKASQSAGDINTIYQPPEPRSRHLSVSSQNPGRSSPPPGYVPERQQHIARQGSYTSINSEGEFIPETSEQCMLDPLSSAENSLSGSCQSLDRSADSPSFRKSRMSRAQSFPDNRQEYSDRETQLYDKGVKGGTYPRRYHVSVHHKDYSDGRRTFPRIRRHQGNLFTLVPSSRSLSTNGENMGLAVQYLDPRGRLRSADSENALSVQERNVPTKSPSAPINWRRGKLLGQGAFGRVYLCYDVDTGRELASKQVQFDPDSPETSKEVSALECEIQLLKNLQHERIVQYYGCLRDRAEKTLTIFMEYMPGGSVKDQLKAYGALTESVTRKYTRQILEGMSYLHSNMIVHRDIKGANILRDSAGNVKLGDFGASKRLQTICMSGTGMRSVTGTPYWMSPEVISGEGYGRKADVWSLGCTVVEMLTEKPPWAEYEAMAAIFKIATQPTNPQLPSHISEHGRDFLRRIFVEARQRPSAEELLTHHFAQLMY
MEKK2 mut-MEK5: signal of MEK5 binding to mutant human MEKK2 PB1 domain. percent response, % at 10 µM. AID 1530. hit rate 0.35% among 290,000. bead flow cytometry, Alexa488-MEK5 binding to MEKK2 mutant; in the data active means percent response above about 24%, passing the limit was not always enough
Arr AP2 block: inhibitors of human beta-arrestin and AP2 interaction. inhibition, % at 10 µM. FITC-arrestin peptide / GST-AP2 beads, flow cytometry; AP2 beta2 appendage carries R879A mutation. hit rate 0.31% among 340,000;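 active means inhibition above a set limit, near 3 SD of compounds lacking own fluorescence, cut at about 54% in these data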;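 further: plate controls were DMSO wells for no effect and 5 µM unlabelled arrestin peptide for full effect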
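Material – GST-tagged AP2 beta2-adaptin appendage (R879A) on 4 µm glutathione beads · Probe or stimulus – fluorescein-tagged arrestin peptide at 50 nM final · Timing – 12 min plus 1 h, RT · Detection – bead flow cytometry, FITC channel · Read-out basis – inhibition as reduced fluorescein signal on beads, percent · Medium – PBS plus Tween 20 (0.05%) and BSA (0.1%)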
MEKK2 WT-MEK5: raises or lowers MEK5 binding to wildtype human MEKK2 PB1 domain; Q9Y2U5; bead flow cytometry, Alexa488-MEK5 binding to MEKK2 WT; actives lie on both sides; binding response (% of control), % at 10 µM; hit rate 1.1% among 290,000; AID 1531; in the data active means binding response below about 67% or above about 130%
* hit, by the source's call; . = no result shown; ! = a repeat was not active; [ ] = another dose, or the depositor's remark. The list is not random: actives were taken first. Their share in the collection is about 2.3%.

SMILES	MEKK3 PB1 HTS	MEKK2 mut-MEK5	Arr AP2 block	MEKK2 WT-MEK5
Cc1ccc2c(c1)c1c(n2CC(O)CN2CCOCC2)CCCC1 (stereo not given)	102.0	20.0	.	19.0*
COC(=O)c1nc(-c2ccccc2)oc1N(C)C	94.0	-7.0	21.6	89.0
CN1\C(=C/C=C/C=C/C=[N+](C)C)C(C)(C)c2ccccc21	89.0	-23.0	14.5	-3.0*
CN(C)CCCN(C(=O)CCS(=O)(=O)c1ccccc1)c1nc2cc3c(cc2s1)OCO3	101.0	6.0	39.0	116.0
CC1(C)Cc2c(sc3ncnc(NNC(=S)NCc4ccccc4)c23)CO1	132.0*	0.0	-14.4	108.0
COc1cc(C2C(C(=O)OC(C)C)=C(C)Nc3[nH]c(=O)[nH]c(=O)c32)ccc1O (stereo not given)	61.0*[inhibitor]	-16.0	27.9	70.0*[inhibitor]
COc1ccc(CN(C)S(=O)(=O)c2c(C)noc2C)cc1OC	.	.	32.2	.
COc1ccc(NC(=O)Nc2nnc(C(C)(C)C)s2)cc1	108.0	6.0	-13.3	-4.0*
CC(C)(C)NCC(O)CON=C1c2ccccc2-c2ccccc21 (stereo not given)	91.0	-6.0	-10.9	106.0
CCc1ccc2oc(C(=O)NCC(c3ccc(OC)cc3)N3CCCCC3)c(C)c2c1 (stereo not given)	104.0	26.0*	-7.0	131.0
NC(=O)Cn1c(=O)n(-c2ccccc2)c(=O)c2oc3ccccc3c21	103.0	-6.0	9.8	95.0
CN1C(=O)/C(=C\c2ccccc2F)Sc2ccc(C(=O)NC3CCN(Cc4ccccc4)CC3)cc21	104.0	20.0	23.6	168.0*
COC(=O)NCC(c1cccnc1)N1CCOCC1 (stereo not given)	107.0	0.0	-1.4	100.0
O=c1[nH]c(/C=C/c2cccc3ccccc23)nc2ccccc12	99.0	1.0	6.9	95.0
COc1ccc(S(=O)(=O)N2CCOCC2)cc1NC(=O)CCOc1ccc(C(C)(C)C)cc1	.	.	2.0	.
CC(C)(C)C(=O)OCCn1c(=O)c2cc3c(=O)n(CCOC(=O)C(C)(C)C)c(=O)c3cc2c1=O	2.0*[inhibitor]	-16.0	3.2	2.0*[inhibitor]
O=C1/C(=C/c2c[nH]c3ccccc23)CCC/C1=C\c1c[nH]c2ccccc12	89.0	96.0*	8.3	81.0
O=C(NCCS(=O)(=O)c1ccc(Br)cc1)c1ccc(Cl)cc1Cl	104.0	4.0	-0.2	106.0
Cc1nc(NC(=O)c2c(-c3ccccc3Cl)noc2C)sc1C	99.0	4.0	20.5	103.0
Cc1ccc(-n2c(=O)c3cc4c(=O)n(-c5ccc(C)c(C)c5)c(=O)c4c(C(=O)c4ccc(C(=O)O)cc4)c3c2=O)cc1C	48.0*[inhibitor]	-12.0	9.1	29.0*[inhibitor]
CC(=O)Nc1ccccc1N(CC(O)Cn1c2ccccc2c2ccccc21)S(=O)(=O)c1ccc(C)cc1 (stereo not given)	138.0*	0.0	-5.4	106.0
COc1ccc(-c2ccc(/C=C(\NC(=O)c3ccccc3)C(=O)N3CCOCC3)o2)cc1	103.0	-9.0	5.5	90.0
CCc1ccc(NC(=O)c2cccc(C(=O)Nc3ccc(CC)cc3)n2)cc1	0.0*[inhibitor]	-28.0	22.4	-9.0*[inhibitor]
Cc1onc(-c2ccccc2)c1-c1ccc(S(N)(=O)=O)cc1	88.0	-6.0	3.3	53.0*!
O=C(CCn1c(=O)[nH]c2ccsc2c1=O)N1CC(=O)N(CCc2ccccc2)C(=O)C1	74.0*[inhibitor]	-9.0	-12.7	81.0
SMILES	MEKK3 PB1 HTS	MEKK2 mut-MEK5	Arr AP2 block	MEKK2 WT-MEK5
Cc1[nH][nH]c(=O)c1C(c1cc2c(cc1Br)OCO2)c1c(C)[nH][nH]c1=O	103.0	36.0	5.7	23.0*
O=C(/C=C/c1ccccc1)NC1CC2CCC1C2 (stereo not given)	99.0	-2.0	45.0	100.0
O=c1[nH][nH]c2c(N=Cc3ccccc3O)ccc(F)c12	57.0*[inhibitor]	-14.0	39.1	58.0*[inhibitor]
COc1ccc(-c2nn(C)c(=O)c3ccccc23)cc1CNC(=O)NC1CCCCC1	100.0	-1.0	.	96.0
COc1cccc(/C=C2/Sc3ccc(C(=O)NCCCN4CCCC4)cc3NC2=O)c1	109.0	21.0	-13.9	167.0*
Cc1cc(NS(=O)(=O)c2ccc(NC(=O)CSc3nc4ncc(Cl)cc4[nH]3)cc2)nc(C)n1	96.0	9.0	-8.6	-4.0*
COc1cccc(CC2(CO)CCCN(C/C=C/c3ccccc3OC)C2)c1 (stereo not given)	103.0	3.0	-19.9	115.0
CC1CC(C)CN(C(=O)COC(=O)c2ccc(S(=O)(=O)N(C)c3ccccc3)cc2)C1 (stereo not given)	.	.	-4.4	.
O=C(NC(=S)Nc1ccc(N2CCOCC2)cc1)c1cccc(Cl)c1Cl	103.0	-4.0	10.5	101.0
Cc1c(NC(=O)c2cnc(Cl)c(Cl)c2)c(=O)n(-c2ccccc2)n1C	50.0*[inhibitor]	-19.0	2.5	46.0*[inhibitor]
CNc1ccccc1C(C)(C)c1cc(-c2cccc(Br)c2)no1	99.0	0.0	35.4	9.0*
COc1ccccc1/C=C/CN1CCCC(CO)(Cc2cccc(Cl)c2)C1 (stereo not given)	111.0	60.0*	14.6	190.0*
O=c1cc(-c2ccco2)nc(SCc2cccc(Cl)c2)[nH]1	99.0	-4.0	12.0	-8.0*
COc1ccc(CN2CCN(c3ccc(F)cc3)CC2)c(OC)c1OC	104.0	0.0	-1.4	111.0
COc1cccc(/C=C2/Sc3ccc(C(=O)NCCN4CCCC4)cc3NC2=O)c1	109.0	30.0*	1.7	188.0*
CCc1cc(=O)n2c([nH]c3ccccc32)c1C#N	101.0	3.0	13.1	0.0*
O=Cc1cn(CC(=O)Nc2ccc3c(c2)OCO3)c2ccccc12	105.0	-1.0	5.5	108.0
CCOc1ccc(N(CC(=O)Nc2cc(C)ccc2C)S(=O)(=O)c2c(C)[nH]c(=O)[nH]c2=O)cc1	113.0	8.0	15.0	106.0
Cc1cc(C)nc(SCC(=O)N2CCCCC2)n1	91.0	14.0	18.4	-2.0*
CC(C)CC(=O)NC(=S)Nc1ccc(N2CCCC2)c(Cl)c1	62.0	-19.0	-10.2	67.0
CCN(CC)S(=O)(=O)c1cccc(C(=O)OCC(=O)c2ccc3c(c2)OCCO3)c1	98.0	-1.0	-16.4	98.0
CCOc1ccccc1-n1c(SC(C)C(=O)NCC2CCCO2)nc2ccccc2c1=O (stereo not given)	.	.	33.1	.
COC(=O)c1ccc(C(=O)N2CCCC(CNC(=O)c3ccccc3Cl)C2)cc1 (stereo not given)	94.0	-8.0	3.8	85.0
CCN(C(=O)COC(=O)c1cc(S(=O)(=O)N(C)C)ccc1Cl)C1CCS(=O)(=O)C1 (stereo not given)	.	.	2.0	.
CCCn1nc(C(=O)Nc2nnc(CC)s2)c2ccccc2c1=O	98.0	7.0	2.1	-5.0*
O=C(COC(=O)c1ccc2c(c1)C(=O)N(c1cccc3ncccc13)C2=O)c1ccc(Cl)cc1	70.0*[inhibitor]	-2.0	.	80.0
c1ccc(-c2nnc(OCc3cccnc3)c3ccccc23)cc1	106.0	3.0	11.7	103.0
